The record followed here is ChEMBL document CHEMBL5678799 (Biochem J, 2009).

In data set [1] the target is Casein kinase I isoform delta (Homo sapiens) (UniProt P48730). As to the kind of experiment: Inhibition of recombinant human N-terminal GST-tagged CK1delta (1 to 415 residues) expressed in Escherichia coli assessed as remaining activity at 1 uM using RRKDLHDDEEDEAMSITA as substrate incubated for 30 mins in presence of [gamma-33P]ATP by filter binding method relative to control. The gist of the method: (§1)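 Robotic radiometric panel assay, 30 min at room temperature (21 °C), with 10 mM magnesium acetate. […] Compound at 1 or 10 µM. Residual activity expressed relative to compound-free control; triplicate average ± S.D.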

The target in data set [2] is Mitogen-activated protein kinase 11 (Homo sapiens) (UniProt Q15759). The data set can be described thus: Inhibition of recombinant human N-terminal GST-tagged P38beta (1 to 364 residues) expressed in Escherichia coli assessed as remaining activity at 1 uM using MBP as substrate incubated for 30 mins in presence of [gamma-33P]ATP by filter binding method relative to control. The gist of the method: (§2)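 Panel assays were run for 30 min at 21 °C, within the linear range for time and enzyme. […] Results are percent activity remaining relative to compound-free control, averaged from triplicate ± S.D.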

Data set [3] deals with Mitogen-activated protein kinase 12 (Homo sapiens) (UniProt P53778). The data set can be described thus: Inhibition of recombinant human N-terminal GST-tagged P38gamma (1 to 367 residues) expressed in Escherichia coli assessed as remaining activity at 1 uM using MBP as substrate incubated for 30 mins in presence of [gamma-33P]ATP by filter binding method relative to control. The gist of the method: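 Radiometric kinase panel run robotically at room temperature (21 °C) for 30 min, linear in time and enzyme. […] Activity is expressed as percent of control without compound, from triplicate determinations ± S.D.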

Data set [4] has as its target Serine/threonine-protein kinase PAK 6 (Homo sapiens) (UniProt Q9NQU5). The data set can be described thus: Inhibition of recombinant human N-terminal GST-tagged PAK6 (2 to 681 residues) expressed in Escherichia coli assessed as remaining activity at 1 uM using RRRLSFAEPG as substrate incubated for 30 mins in presence of [gamma-33P]ATP by filter binding method relative to control. In short, it runs like this:
as §2

The target in data set [5] is MAP kinase-activated protein kinase 5 (Homo sapiens) (UniProt Q8IW41). The data set can be described thus: Inhibition of recombinant human His6-tagged PRAK (1 to 471 residues) expressed in baculovirus infected Sf21 cells assessed as remaining activity at 1 uM using phosphorylase b peptide as substrate incubated for 30 mins in presence of [gamma-33P]ATP by filter binding method relative to control. The gist of the method:
as §1

Data set [6] addresses Ribosomal protein S6 kinase alpha-1 (Homo sapiens) (UniProt Q15418). The data set can be described thus: Inhibition of recombinant human N-terminal His6-tagged RSK1 (1 to 735 residues) expressed in baculovirus infected Sf21 cells assessed as remaining activity at 1 uM using KKLNRTLSVA as substrate incubated for 30 mins in presence of [gamma-33P]ATP by filter binding assay relative to control.

For data set [7], the target named is Dual specificity tyrosine-phosphorylation-regulated kinase 1A (Homo sapiens) (UniProt Q13627). As to the kind of experiment: Inhibition of recombinant human N-terminal GST-tagged DYRK1A (1 to 502 residues) expressed in Escherichia coli assessed as remaining activity at 10 uM using KKISGRLSPIMTEQ as substrate incubated for 30 mins in presence of [gamma-33P]ATP by filter binding method relative to control. The gist of the method: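 Run robotically for 30 min at 21 °C under linear conditions. Compound at 1 or 10 µM. Percentage activity remaining versus control without compound, triplicate mean ± S.D.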

Data set [8] deals with Insulin receptor-related protein (Homo sapiens) (UniProt P14616). As to the kind of experiment: Inhibition of recombinant human N-terminal His6-tagged IRR (944 to 1236 residues) expressed in baculovirus infected Sf21 cells assessed as remaining activity at 10 uM using MBP as substrate incubated for 30 mins in presence of [gamma-33P]ATP by filter binding method relative to control.

The target of data set [9] is Serine/threonine-protein kinase 3 (Homo sapiens) (UniProt Q13188). As to the kind of experiment: Inhibition of recombinant human N-terminal GST-tagged MST2 (2 to 491 residues) expressed in baculovirus infected Sf21 cells assessed as remaining activity at 10 uM using MBP as substrate incubated for 30 mins in presence of [gamma-33P]ATP by filter binding method relative to control. In short, it runs like this:
as §2

Data set [10] addresses Mitogen-activated protein kinase 14 (Homo sapiens) (UniProt Q16539). As to the kind of experiment: Inhibition of recombinant human N-terminal GST-tagged P38alpha (1 to 360 residues) expressed in Escherichia coli assessed as remaining activity at 10 uM using MBP as substrate incubated for 30 mins in presence of [gamma-33P]ATP by filter binding method relative to control. In short, it runs like this: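 Incubation was 30 min at room temperature (21 °C) under conditions linear with time and enzyme amount. Activity is reported as percent of control lacking compound, triplicate mean ± S.D.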

Data set [11] concerns the target Serine/threonine-protein kinase PAK 6 (Homo sapiens) (UniProt Q9NQU5). The data set can be described thus: Inhibition of recombinant human N-terminal GST-tagged PAK6 (2 to 681 residues) expressed in Escherichia coli assessed as remaining activity at 10 uM using RRRLSFAEPG as substrate incubated for 30 mins in presence of [gamma-33P]ATP by filter binding method relative to control. The gist of the method: as §2

In data set [12] the target is Phosphatidylinositol 4-phosphate 3-kinase C2 domain-containing subunit beta (Homo sapiens) (UniProt O00750). As to the kind of experiment: Inhibition of PI3KC2beta (unknown origin) assessed as remaining activity at 1 uM using phosphatidylinositol as substrate incubated for 30 mins in presence of ATP relative to control. The gist of the method: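 PI3KC2β assayed with 20 μM phosphatidylinositol, 0.2 mM ATP, 2 mM MgCl2, in Tris/HCl pH 7.5 with CHAPS, 30 min at room temperature. Stopped with EDTA, product detected by time-resolved FRET competition with PtdIns3P–biotin and SGK PX domain. Activity as % of no-compound control, triplicate.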

Data set [13] addresses Sphingosine kinase 1 (Homo sapiens) (UniProt Q9NYA1). As to the kind of experiment: Inhibition of SPHK1 (unknown origin) assessed as remaining activity at 10 uM using sphingosine as substrate incubated for 30 mins in presence of ATP relative to control. The gist of the method: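 SPHK1 assayed with 10 μM sphingosine, 10 μM ATP in 50 mM Tris/HCl pH 7.5, 150 mM NaCl, 5 mM MgCl2, 1 mM EGTA, 1 mM DTT, 30 min at room temperature. ATP remaining read by Kinase-Glo Plus luminescence after 10 min. Activity as % of control, triplicate.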

The test system of another data set is MEF. As to the kind of experiment: Growth inhibition of mLST8 knockout MEF cells assessed reduction in cell viability at 3 uM incubated for 1 to 3 days by crystal violet staining based assay. Format: toxicity. To be noted: mouse, time 1-3 day. In short, it runs like this: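 MEFs seeded at 20000 cells per 1.91 cm2 well, grown overnight in 10% foetal bovine serum, then cultured 1, 2 or 3 days with 3 μM inhibitor, 100 nM rapamycin or DMSO. Medium changed every 24 h with freshly dissolved inhibitors. Cells fixed in 4% paraformaldehyde, stained with 0.1% Crystal Violet, dye extracted in 10% acetic acid, A590 read. Quadruplicate wells, expressed as % of DMSO control.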

In the next data set the target is mTORC1 (Homo sapiens) (UniProt P42345+Q8N122+Q9BVC4). The following applies: HEK293, dose 100-300 nM, time 30.0 min.
mTORC1 (Homo sapiens), sequence (Q8N122 whole entry, looked up, other chains not shown): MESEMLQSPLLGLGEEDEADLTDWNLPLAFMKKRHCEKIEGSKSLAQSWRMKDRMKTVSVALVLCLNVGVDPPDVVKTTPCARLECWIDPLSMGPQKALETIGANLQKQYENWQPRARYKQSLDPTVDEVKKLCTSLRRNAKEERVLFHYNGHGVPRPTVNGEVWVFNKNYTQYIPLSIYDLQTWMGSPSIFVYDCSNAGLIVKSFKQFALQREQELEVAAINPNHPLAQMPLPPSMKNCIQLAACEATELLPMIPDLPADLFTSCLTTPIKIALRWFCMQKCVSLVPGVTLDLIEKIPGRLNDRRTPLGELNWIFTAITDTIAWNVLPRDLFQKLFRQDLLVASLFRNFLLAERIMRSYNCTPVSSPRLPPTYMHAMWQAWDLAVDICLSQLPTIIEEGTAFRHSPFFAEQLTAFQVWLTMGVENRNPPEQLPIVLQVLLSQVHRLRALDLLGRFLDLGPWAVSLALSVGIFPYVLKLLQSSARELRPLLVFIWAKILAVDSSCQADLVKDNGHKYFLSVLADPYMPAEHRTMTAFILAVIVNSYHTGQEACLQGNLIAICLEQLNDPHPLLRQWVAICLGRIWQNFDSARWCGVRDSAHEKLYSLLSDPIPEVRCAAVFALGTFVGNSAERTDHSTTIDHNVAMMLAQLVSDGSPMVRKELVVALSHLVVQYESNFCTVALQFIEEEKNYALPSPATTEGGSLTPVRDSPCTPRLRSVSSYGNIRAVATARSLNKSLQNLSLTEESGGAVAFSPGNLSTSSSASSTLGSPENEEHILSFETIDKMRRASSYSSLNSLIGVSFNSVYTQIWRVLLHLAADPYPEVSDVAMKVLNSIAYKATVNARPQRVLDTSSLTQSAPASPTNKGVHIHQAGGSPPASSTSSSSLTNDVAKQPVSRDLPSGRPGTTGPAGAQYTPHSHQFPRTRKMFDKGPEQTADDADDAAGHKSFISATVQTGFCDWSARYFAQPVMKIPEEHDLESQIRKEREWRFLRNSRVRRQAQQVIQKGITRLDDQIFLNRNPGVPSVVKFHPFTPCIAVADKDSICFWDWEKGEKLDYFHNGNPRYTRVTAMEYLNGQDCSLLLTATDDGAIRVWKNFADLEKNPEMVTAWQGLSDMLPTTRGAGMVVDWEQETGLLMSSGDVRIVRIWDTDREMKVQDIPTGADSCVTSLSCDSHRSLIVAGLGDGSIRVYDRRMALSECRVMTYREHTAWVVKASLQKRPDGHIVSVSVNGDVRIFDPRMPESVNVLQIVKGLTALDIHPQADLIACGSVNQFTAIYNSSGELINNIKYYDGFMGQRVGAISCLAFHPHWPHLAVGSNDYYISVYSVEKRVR
mTORC1 (Homo sapiens), sequence (Q9BVC4 whole entry, looked up, other chains not shown): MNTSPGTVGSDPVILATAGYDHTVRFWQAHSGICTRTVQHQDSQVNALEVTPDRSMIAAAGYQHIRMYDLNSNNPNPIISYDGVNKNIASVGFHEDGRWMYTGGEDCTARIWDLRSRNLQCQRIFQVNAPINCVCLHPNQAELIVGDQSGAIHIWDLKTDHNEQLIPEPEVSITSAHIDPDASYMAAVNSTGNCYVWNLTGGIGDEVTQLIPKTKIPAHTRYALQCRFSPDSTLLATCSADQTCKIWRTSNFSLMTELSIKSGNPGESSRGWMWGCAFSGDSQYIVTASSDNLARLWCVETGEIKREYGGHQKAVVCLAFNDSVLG

Serine/threonine-protein kinase PAK 6 (Homo sapiens), sequence (Q9NQU5 whole entry, looked up, the tested form may be a part): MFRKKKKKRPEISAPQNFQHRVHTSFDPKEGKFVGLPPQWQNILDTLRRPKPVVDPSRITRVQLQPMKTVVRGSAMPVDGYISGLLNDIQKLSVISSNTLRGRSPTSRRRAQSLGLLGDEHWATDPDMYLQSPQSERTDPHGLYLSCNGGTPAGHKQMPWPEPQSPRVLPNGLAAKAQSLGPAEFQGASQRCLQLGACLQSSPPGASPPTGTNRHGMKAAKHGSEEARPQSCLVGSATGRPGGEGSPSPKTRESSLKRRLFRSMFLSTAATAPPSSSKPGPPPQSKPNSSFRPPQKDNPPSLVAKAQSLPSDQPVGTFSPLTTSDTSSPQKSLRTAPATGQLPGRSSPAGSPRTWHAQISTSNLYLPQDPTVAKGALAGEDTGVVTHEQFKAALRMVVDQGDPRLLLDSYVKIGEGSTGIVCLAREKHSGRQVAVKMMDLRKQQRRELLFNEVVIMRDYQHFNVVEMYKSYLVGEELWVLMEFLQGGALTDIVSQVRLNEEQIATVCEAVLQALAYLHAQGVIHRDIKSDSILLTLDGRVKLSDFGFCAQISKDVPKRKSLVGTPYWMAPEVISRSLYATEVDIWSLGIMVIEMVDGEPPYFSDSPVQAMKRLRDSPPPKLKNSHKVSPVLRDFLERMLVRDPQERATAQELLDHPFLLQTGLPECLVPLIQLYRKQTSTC
Serine/threonine-protein kinase 3 (Homo sapiens), sequence (Q13188 whole entry, the tested form may be a part): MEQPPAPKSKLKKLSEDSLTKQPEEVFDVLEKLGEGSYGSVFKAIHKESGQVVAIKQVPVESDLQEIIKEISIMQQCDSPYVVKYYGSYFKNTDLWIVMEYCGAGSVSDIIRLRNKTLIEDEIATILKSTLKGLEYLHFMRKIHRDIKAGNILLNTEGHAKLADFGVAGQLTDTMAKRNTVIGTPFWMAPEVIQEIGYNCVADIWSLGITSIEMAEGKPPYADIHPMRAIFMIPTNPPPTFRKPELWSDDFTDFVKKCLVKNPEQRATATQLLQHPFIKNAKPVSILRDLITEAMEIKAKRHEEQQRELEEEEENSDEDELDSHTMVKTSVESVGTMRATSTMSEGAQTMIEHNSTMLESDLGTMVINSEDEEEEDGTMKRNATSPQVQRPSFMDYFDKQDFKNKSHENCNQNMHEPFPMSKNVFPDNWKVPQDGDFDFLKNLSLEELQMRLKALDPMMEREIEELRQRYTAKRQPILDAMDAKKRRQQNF
Phosphatidylinositol 4-phosphate 3-kinase C2 domain-containing subunit beta (Homo sapiens), sequence (O00750 whole entry, the tested form may be a part): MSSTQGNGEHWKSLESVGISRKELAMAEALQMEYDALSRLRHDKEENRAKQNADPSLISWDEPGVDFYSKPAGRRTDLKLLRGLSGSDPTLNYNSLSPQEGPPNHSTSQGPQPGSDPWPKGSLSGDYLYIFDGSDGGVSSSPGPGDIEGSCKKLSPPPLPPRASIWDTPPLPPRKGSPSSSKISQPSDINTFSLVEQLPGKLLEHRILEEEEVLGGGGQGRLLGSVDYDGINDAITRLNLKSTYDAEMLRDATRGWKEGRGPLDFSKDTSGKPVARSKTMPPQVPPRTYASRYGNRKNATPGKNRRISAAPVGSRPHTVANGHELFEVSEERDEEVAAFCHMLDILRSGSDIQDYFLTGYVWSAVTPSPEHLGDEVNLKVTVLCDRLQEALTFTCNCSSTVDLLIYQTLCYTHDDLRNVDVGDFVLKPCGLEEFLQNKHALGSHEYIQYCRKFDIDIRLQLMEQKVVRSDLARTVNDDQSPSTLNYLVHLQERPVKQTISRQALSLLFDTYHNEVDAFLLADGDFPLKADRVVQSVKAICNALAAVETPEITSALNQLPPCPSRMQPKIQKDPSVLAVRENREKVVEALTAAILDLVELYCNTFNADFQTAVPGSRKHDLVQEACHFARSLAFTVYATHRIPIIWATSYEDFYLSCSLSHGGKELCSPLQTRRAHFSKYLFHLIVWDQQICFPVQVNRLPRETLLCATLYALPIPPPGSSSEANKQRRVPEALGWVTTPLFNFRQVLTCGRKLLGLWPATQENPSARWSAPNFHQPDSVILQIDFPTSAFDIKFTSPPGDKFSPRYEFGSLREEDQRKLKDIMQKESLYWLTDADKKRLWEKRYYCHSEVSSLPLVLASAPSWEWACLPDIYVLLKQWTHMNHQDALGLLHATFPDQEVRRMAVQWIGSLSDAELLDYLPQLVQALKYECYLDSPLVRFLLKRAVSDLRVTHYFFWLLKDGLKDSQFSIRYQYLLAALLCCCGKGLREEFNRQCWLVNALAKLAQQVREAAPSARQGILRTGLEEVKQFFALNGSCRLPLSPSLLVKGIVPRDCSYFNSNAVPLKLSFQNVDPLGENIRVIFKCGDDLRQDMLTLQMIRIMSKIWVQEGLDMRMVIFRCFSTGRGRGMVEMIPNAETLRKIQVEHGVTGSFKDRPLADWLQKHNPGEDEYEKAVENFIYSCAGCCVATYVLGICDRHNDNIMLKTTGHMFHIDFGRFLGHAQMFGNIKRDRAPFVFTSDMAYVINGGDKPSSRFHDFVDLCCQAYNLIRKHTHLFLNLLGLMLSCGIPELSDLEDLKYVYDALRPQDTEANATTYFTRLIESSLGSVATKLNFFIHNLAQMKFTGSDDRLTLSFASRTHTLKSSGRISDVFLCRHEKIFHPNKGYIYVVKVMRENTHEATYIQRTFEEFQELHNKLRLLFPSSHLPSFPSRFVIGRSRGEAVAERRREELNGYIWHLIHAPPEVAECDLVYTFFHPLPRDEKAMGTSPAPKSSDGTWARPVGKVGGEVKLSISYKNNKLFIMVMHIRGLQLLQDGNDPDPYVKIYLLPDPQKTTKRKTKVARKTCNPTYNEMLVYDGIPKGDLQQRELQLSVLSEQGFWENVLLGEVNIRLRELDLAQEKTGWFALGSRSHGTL
Mitogen-activated protein kinase 11 (Homo sapiens), sequence (Q15759 whole entry, the tested form may be a part): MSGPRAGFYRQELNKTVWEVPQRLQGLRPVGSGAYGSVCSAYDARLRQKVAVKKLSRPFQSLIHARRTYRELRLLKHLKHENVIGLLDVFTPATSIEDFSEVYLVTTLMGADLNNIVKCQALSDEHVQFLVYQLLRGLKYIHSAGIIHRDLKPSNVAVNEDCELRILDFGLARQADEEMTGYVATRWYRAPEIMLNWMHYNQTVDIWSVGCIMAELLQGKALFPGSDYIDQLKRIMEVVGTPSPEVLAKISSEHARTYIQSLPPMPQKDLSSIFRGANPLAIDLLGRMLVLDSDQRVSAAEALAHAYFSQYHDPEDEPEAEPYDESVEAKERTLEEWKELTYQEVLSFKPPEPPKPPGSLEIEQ

With `COc1ccc(-c2ccc3c(N4CCOCC4)nc(N4C[C@@H](C)O[C@@H](C)C4)nc3n2)cc1CO` [Ku-0063794], the Activity in [1] was 112%; in data set [2], 106%; in data set [3], 89%; in [4], 75%; in data set [5] it was 67%; in data set [6], 100%. For the same compound, the Activity was found to be 80% in data set [7]; 71% in data set [8]; 102% in [9]; 96% in [10]; 100% in [11]; 126% in data set [12]. For the same compound, the Activity in data set [13] came out at 99%. In the data set with MEF, the “growth inhibition (GI)” value is recorded as “Toxic”. At mTORC1 (Homo sapiens), this compound showed an inhibition of 100%.
